Assay results published in paper PMC8427789 (ACS Omega, 2021).

Legend:
[1] = target: T1, recombinant human protein tyrosine phosphatase 1B (PTP-1B) (Homo sapiens, UniProt P18031); assay: PTP-1B activity assay; format: biochemical
T1 sequence (P18031 1-435): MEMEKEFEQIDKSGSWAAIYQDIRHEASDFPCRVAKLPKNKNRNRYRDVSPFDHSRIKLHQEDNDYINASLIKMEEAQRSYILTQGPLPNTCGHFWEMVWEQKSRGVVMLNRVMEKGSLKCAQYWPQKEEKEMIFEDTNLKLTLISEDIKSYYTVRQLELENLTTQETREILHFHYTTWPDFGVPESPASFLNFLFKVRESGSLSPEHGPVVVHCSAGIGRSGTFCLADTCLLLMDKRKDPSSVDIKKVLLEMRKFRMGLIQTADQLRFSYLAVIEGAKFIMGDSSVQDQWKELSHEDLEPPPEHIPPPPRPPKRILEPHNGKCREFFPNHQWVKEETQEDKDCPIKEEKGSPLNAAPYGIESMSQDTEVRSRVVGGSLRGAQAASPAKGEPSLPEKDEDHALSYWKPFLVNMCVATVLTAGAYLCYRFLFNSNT

PTP-1B = target: T2, PTP-1B (Homo sapiens, UniProt P18031); assay: PTP-1B kinetic studies; format: biochemical
T2 sequence (P18031 1-435): T1 sequence (P18031 1-435)
Method in brief: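 Recombinant human PTP-1B in 100 mM tris buffer, pH 6.8. Test compound at 0.03, 0.07 and 0.1 mM, dissolved in DMSO or buffer, preincubated 5 min with enzyme (solution at 1.56 mg/mL). Then p-NPP added at 0.6–3 mM for 20 min at room temperature, absorbance read at 415 nm. Lineweaver–Burk double-reciprocal plots made; Vmax, Km and Ki from nonlinear regression fit.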

[2] = target: yeast α-glucosidase (yeast AG) (Saccharomyces cerevisiae, UniProt P53051); assay: biochemical
yeast α-glucosidase (yeast AG), sequence (P53051 2-589): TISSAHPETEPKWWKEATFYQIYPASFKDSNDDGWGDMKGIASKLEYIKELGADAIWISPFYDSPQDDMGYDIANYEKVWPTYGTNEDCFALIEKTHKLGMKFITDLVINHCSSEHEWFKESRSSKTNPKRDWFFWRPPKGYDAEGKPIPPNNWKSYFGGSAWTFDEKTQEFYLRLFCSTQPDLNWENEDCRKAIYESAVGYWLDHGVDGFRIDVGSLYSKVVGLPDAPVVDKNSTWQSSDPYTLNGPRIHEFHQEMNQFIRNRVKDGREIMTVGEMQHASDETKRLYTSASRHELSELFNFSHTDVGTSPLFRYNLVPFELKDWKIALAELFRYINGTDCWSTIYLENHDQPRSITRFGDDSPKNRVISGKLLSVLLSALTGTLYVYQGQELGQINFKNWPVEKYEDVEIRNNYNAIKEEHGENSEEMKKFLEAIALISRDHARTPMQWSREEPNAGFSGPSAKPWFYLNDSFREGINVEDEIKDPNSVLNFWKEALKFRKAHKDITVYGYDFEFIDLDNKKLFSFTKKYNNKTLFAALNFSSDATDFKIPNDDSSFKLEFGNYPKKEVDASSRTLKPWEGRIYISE

IC50 [1] [µM]	Ki (PTP-1B) [µM]	type of inhibition of PTP-1B (PTP-1B; Lineweaver–Burk plot)	Vmax (PTP-1B; PTP-1B, p-NPP) [mM/min]	IC50 [2] [µM]	SMILES
81 ± 4	27.5	noncompetitive	1.308		COC(=O)c1c(O)ccc2oc3cc(CO)cc(O)c3c(=O)c12 [Compound 3, sydowinin B]
				403 ± 10	C[C@H]1O[C@H](O[C@H]2[C@H](O)[C@@H](O)[C@@H](O[C@H]3[C@H](O)[C@@H](O)C(O)O[C@@H]3CO)O[C@@H]2CO)[C@H](O)[C@@H](O)[C@@H]1N[C@H]1C=C(CO)[C@@H](O)[C@H](O)[C@H]1O (some centres unmarked) [acarbose]
